Test results from ChEMBL document CHEMBL5678806, “NMS-P937, an orally available, specific small-molecule polo-like kinase 1 inhibitor with antitumor activity in solid and hematologic malignancies” (Mol Cancer Ther, 2012).

Tests used:
[1] = biological target: Rho-associated protein kinase 2 (Homo sapiens) (UniProt O75116); experiment: Inhibition of N-terminal His6-tagged recombinant human ROCK-II (11 to 552 residues) expressed in baculovirus infected Sf21 cells assessed as residual activity at 0.1 uM relative to control
Sequence of Rho-associated protein kinase 2 (Homo sapiens) (O75116 whole entry, looked up, the tested form may be a part): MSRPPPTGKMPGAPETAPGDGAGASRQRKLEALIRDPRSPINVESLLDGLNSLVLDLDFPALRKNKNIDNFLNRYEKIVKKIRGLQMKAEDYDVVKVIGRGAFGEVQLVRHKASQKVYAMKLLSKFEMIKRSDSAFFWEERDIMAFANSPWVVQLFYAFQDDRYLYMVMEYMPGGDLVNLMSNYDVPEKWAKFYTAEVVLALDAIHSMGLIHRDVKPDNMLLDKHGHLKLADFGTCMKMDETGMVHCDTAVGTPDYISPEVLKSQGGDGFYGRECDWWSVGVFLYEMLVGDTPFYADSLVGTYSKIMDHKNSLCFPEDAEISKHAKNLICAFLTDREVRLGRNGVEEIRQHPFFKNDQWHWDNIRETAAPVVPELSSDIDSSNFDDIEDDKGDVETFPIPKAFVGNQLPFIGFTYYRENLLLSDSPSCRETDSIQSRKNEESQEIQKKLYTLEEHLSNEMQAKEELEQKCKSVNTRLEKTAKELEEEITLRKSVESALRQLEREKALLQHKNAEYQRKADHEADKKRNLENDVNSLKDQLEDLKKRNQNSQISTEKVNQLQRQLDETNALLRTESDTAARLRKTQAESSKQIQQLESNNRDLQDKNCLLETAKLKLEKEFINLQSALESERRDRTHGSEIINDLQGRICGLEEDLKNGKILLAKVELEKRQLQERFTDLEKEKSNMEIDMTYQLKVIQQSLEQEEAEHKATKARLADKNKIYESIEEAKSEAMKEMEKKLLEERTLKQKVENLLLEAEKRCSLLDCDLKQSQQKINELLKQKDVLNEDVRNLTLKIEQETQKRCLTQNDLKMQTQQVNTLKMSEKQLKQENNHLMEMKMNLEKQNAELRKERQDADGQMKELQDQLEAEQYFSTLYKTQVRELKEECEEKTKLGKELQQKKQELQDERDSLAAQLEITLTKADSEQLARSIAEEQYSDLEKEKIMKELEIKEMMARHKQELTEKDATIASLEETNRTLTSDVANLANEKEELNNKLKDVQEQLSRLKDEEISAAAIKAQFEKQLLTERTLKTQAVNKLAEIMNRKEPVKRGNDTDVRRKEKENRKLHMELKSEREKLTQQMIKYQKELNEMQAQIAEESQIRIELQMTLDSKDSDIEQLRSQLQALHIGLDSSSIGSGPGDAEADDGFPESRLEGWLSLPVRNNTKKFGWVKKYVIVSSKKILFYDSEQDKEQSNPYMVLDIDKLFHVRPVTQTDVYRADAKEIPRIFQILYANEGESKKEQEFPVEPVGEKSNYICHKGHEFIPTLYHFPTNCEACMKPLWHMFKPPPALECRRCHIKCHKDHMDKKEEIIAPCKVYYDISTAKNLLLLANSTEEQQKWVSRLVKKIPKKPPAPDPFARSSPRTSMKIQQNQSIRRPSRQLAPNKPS

NCI-H889 = experiment: Antiproliferative activity against human NCI-H889 cells assessed as inhibition of cell growth incubated for 72 hrs by cell-titer glo assay; assay type: functional, cell-based; conditions: NCI-H889, 72 h
Method in brief: (§1)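 Cells from ATCC or ECACC, kept in supplier-recommended medium with 1% penicillin-streptomycin at 37°C, 5% CO₂. Seeded at 10,000–30,000/cm² (adherent) or 100,000/mL (nonadherent) in medium with 10% fetal calf serum. Dosed after 24 h in duplicate with serial dilutions. Viable cells read by CellTiter-Glo 72 h later. IC50 from sigmoidal fit. At least two independent experiments.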

SF-295 = experiment: Antiproliferative activity against human SF-295 cells assessed as inhibition of cell growth incubated for 72 hrs by cell-titer glo assay; assay type: functional, cell-based; conditions: SF-295, 72 h; method in brief: as §1
HDQ-P1 = experiment: Antiproliferative activity against human HDQ-P1 cells assessed as inhibition of cell growth incubated for 72 hrs by cell-titer glo assay; assay type: functional, cell-based; conditions: HDQ-P1, 72 h
Method in brief: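 Cells seeded at 10,000–30,000/cm² (adherent) in medium with 10% fetal calf serum; after 24 h treated in duplicate with serial dilutions for 72 h. Viable cell number read by CellTiter-Glo luminescence. IC50 from sigmoidal curve fit; at least two independent experiments.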

U2OS = experiment: Induction of apoptosis in human U2OS cells assessed as colocalization of cells by measuring Histone H3 phosphorylation on Ser10 incubated for 24 hrs by DRAQ 5 staining based high content imaging assay relative to control; assay type: functional
SF-539 = experiment: Antiproliferative activity against human SF-539 cells assessed as inhibition of cell growth incubated for 72 hrs by cell-titer glo assay; assay type: functional, cell-based; conditions: SF-539, 72 h; method in brief: as §1
[2] = biological target: Ephrin type-B receptor 1 (Homo sapiens) (UniProt P54762); experiment: Inhibition of N-terminal 6His-tagged recombinant human EphB1 (564 to end residues) expressed in baculovirus infected Sf21 cells assessed as residual activity at 0.1 uM relative to control
Sequence of Ephrin type-B receptor 1 (Homo sapiens) (P54762 whole entry): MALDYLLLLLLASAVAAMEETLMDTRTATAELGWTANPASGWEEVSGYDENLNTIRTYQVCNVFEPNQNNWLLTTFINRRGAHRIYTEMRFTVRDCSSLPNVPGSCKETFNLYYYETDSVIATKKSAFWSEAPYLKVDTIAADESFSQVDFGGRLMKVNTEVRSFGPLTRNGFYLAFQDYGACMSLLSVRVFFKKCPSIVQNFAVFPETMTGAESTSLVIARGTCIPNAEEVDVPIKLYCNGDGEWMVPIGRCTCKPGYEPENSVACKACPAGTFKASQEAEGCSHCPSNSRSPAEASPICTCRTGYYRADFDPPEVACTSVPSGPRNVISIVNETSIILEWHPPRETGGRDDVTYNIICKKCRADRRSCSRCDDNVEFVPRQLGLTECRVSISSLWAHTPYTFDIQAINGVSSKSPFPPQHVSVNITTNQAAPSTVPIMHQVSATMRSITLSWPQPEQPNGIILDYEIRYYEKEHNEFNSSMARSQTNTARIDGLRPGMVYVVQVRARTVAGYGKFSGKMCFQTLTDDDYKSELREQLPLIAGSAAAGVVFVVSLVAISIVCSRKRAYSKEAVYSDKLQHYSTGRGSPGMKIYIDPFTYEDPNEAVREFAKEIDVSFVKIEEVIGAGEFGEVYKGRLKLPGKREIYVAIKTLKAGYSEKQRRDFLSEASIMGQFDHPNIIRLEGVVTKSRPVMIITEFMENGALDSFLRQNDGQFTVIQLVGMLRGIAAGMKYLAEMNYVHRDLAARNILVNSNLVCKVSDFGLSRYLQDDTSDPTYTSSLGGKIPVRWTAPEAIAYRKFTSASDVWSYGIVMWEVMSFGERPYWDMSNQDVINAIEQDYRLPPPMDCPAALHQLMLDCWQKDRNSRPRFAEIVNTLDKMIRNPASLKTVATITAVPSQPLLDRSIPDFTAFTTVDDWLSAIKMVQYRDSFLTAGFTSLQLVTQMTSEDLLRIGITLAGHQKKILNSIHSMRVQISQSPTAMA

NCI-H1770 = experiment: Antiproliferative activity against human NCI-H1770 cells assessed as inhibition of cell growth incubated for 72 hrs by cell-titer glo assay; assay type: functional, cell-based; conditions: NCI-H1770, 72 h; method in brief: as §1
[3] = biological target: Dual specificity mitogen-activated protein kinase kinase 7 (Homo sapiens) (UniProt O14733); experiment: Inhibition of N-terminal GST-tagged recombinant human MKK7beta (2 to end residues) expressed in E. coli assessed as residual activity at 1 uM relative to control
Sequence of Dual specificity mitogen-activated protein kinase kinase 7 (Homo sapiens) (O14733 whole entry): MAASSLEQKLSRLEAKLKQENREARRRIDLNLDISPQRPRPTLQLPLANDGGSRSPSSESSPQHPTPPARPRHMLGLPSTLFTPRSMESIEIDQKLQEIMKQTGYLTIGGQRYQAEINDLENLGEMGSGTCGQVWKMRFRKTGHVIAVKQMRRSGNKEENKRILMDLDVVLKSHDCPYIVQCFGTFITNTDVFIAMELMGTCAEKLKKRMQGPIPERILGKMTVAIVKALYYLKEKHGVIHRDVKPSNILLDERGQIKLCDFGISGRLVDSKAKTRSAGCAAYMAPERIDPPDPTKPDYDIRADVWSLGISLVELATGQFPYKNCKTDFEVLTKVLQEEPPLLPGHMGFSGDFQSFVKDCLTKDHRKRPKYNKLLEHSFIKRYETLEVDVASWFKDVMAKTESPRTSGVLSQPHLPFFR

JIMT-1 = experiment: Antiproliferative activity against human JIMT-1 cells assessed as inhibition of cell growth incubated for 72 hrs by cell-titer glo assay; assay type: functional, cell-based; conditions: JIMT-1, 72 h
Method in brief: (§2)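 Cells seeded at 10,000–30,000/cm² (adherent) or 100,000/mL (nonadherent) in medium with 10% fetal calf serum; after 24 h, treated in duplicate with serial dilutions for 72 h. Viable cell number read by CellTiter-Glo luminescence; IC50 from sigmoidal fit; at least two independent experiments.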

[4] = biological target: SRSF protein kinase 3 (Homo sapiens) (UniProt Q9UPE1); experiment: Inhibition of N-terminal 6His-tagged recombinant human full-length MSSK1 expressed in baculovirus infected Sf21 cells assessed as residual activity at 1 uM relative to control
Sequence of SRSF protein kinase 3 (Homo sapiens) (Q9UPE1 whole entry): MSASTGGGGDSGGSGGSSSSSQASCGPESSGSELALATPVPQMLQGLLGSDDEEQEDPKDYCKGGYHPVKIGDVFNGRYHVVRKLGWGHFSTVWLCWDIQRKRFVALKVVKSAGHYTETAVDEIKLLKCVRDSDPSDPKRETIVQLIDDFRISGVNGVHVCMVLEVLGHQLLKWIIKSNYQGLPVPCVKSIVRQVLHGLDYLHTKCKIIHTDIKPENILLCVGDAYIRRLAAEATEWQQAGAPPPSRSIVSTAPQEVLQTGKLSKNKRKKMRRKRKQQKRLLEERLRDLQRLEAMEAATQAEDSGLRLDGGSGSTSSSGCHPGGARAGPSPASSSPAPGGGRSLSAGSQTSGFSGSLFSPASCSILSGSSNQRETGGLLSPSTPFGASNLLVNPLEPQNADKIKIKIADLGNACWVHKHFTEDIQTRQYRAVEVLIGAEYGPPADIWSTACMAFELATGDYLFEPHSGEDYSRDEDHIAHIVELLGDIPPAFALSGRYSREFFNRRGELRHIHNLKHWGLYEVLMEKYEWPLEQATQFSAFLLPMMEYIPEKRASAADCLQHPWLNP

SN12C = experiment: Antiproliferative activity against human SN12C cells assessed as inhibition of cell growth incubated for 72 hrs by cell-titer glo assay; assay type: functional, cell-based
[5] = Cmax in Beagle dog at 5 mg/kg, iv by LC-MS analysis; assay type: ADME, organism-based, Canis lupus familiaris; conditions: in vivo
UO-31 = experiment: Antiproliferative activity against human UO-31 cells assessed as inhibition of cell growth incubated for 72 hrs by cell-titer glo assay; assay type: functional, cell-based; conditions: UO-31, 72 h
LNCaP = experiment: Antiproliferative activity against human LNCaP cells assessed as inhibition of cell growth incubated for 72 hrs by cell-titer glo assay; assay type: functional, cell-based; method in brief: as §2
U-937 = experiment: Antiproliferative activity against human U-937 cells assessed as inhibition of cell growth incubated for 72 hrs by cell-titer glo assay; assay type: functional, cell-based; conditions: U-937, 72 h
SNB-19 = experiment: Antiproliferative activity against human SNB-19 cells assessed as inhibition of cell growth incubated for 72 hrs by cell-titer glo assay; assay type: functional, cell-based; conditions: SNB-19, 72 h
[6] = Tmax in nu/nu mouse at 10 mg/kg, po by LC-MS analysis; assay type: ADME, organism-based; conditions: in vivo
BXPC-3 = experiment: Antiproliferative activity against human BXPC-3 cells assessed as inhibition of cell growth incubated for 72 hrs by cell-titer glo assay; assay type: functional, cell-based; conditions: BXPC-3, 72 h
Method in brief: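 Cells seeded 10,000–30,000/cm² (adherent) or 100,000/mL (suspension) in medium with 10% fetal calf serum; after 24 h treated in duplicate with serial dilutions for 72 h. Viable cells read by CellTiter-Glo luminescence; IC50 from sigmoidal fit; at least two independent experiments.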

HeLa = experiment: Antiproliferative activity against human HeLa cells assessed as inhibition of cell growth incubated for 72 hrs by cell-titer glo assay; assay type: functional, cell-based; method in brief: as §2
Casein kinase 2 = Casein kinase 2 (Homo sapiens, UniProt P67870+P68400+P19784+Q8NEV1); experiment: Inhibition of alpha-subunit N-terminal 6His- and beta-subunit N-terminal GST-tagged recombinant human CK2 expressed in baculovirus infected Sf21 cells assessed as residual activity at 1 uM relative to control
[7] = biological target: Eukaryotic elongation factor 2 kinase (Homo sapiens, UniProt O00418); experiment: Inhibition of EEF2K (unknown origin) in presence of [gamma-33P]ATP
SK-OV-3 = experiment: Antiproliferative activity against human SK-OV-3 cells assessed as inhibition of cell growth incubated for 72 hrs by cell-titer glo assay; assay type: functional, cell-based; conditions: SK-OV-3, 72 h
NCI-H23 = experiment: Antiproliferative activity against human NCI-H23 cells assessed as inhibition of cell growth incubated for 72 hrs by cell-titer glo assay; assay type: functional, cell-based; conditions: NCI-H23, 72 h; method in brief: as §1
SU-DHL10 = experiment: Antiproliferative activity against human SU-DHL-10 cells assessed as inhibition of cell growth incubated for 72 hrs by cell-titer glo assay; assay type: functional, cell-based; conditions: SU-DHL10, 72 h
[8] = tested on: Platelet-derived growth factor receptor alpha (Homo sapiens), P16234 [D842V]; experiment: Inhibition of N-terminal His6-tagged recombinant human PDGFRalpha (550 to end residues) D842V mutant expressed in baculovirus infected Sf21 cells assessed as residual activity at 0.1 uM relative to control
Sequence of Platelet-derived growth factor receptor alpha (Homo sapiens), P16234 [D842V] (P16234 whole entry D842V): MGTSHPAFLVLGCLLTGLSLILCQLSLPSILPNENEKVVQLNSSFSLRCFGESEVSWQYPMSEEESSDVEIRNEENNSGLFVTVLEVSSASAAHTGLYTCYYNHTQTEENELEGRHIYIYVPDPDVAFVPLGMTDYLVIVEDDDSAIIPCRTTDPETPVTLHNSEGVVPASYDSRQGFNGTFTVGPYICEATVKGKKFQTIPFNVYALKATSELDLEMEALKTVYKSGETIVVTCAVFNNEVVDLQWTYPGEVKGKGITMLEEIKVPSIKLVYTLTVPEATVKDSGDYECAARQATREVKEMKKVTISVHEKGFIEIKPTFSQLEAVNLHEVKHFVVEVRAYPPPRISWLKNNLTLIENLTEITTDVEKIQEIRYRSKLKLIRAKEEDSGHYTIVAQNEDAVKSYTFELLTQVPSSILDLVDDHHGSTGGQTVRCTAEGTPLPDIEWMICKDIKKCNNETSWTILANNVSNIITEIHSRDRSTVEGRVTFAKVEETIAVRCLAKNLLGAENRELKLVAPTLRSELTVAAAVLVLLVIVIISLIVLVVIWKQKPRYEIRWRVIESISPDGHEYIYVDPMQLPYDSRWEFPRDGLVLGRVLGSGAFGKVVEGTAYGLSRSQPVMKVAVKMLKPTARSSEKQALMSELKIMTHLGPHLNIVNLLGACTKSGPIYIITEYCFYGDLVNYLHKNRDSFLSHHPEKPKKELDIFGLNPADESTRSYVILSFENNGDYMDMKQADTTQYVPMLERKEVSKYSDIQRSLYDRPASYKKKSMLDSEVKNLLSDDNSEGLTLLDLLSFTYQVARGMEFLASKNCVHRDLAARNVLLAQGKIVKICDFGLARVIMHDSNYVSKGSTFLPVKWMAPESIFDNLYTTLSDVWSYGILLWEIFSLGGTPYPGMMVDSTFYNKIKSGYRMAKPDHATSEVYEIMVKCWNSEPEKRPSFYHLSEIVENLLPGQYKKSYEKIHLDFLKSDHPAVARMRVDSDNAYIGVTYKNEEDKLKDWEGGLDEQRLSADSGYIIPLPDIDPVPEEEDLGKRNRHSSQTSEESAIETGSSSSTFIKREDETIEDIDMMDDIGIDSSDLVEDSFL

[9] = AUC in male cynomolgus monkey at 5 mg/kg, iv by LC-MS analysis; assay type: ADME, organism-based, Macaca fascicularis; conditions: in vivo
HT-29 = experiment: Antiproliferative activity against human HT-29 cells assessed as inhibition of cell growth incubated for 72 hrs by cell-titer glo assay; assay type: functional, cell-based; conditions: HT-29, 72 h; method in brief: as §2
OPM-2 = experiment: Antiproliferative activity against human OPM-2 cells assessed as inhibition of cell growth incubated for 72 hrs by cell-titer glo assay; assay type: functional, cell-based; conditions: OPM-2, 72 h; method in brief: as §1
[10] = biological target: Serine/threonine-protein kinase ULK3 (Homo sapiens) (UniProt Q6PHR2); experiment: Inhibition of N-terminal 6His-tagged recombinant human full-length ULK3 expressed in baculovirus infected Sf21 cells assessed as residual activity at 0.1 uM relative to control
Sequence of Serine/threonine-protein kinase ULK3 (Homo sapiens) (Q6PHR2 whole entry): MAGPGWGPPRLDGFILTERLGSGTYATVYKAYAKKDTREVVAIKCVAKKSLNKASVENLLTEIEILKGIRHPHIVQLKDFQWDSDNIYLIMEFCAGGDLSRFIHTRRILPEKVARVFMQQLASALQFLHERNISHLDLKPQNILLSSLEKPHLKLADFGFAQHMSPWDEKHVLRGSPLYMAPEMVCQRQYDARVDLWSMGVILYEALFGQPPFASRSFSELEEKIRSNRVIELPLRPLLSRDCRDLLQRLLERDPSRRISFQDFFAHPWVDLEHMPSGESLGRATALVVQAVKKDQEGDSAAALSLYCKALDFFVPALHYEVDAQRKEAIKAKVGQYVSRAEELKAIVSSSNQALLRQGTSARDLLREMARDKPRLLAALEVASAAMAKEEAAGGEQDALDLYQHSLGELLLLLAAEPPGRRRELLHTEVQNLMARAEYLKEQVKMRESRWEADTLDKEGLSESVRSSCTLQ

CN1CCN(c2ccc(OC(F)(F)F)c(Nc3ncc4c(n3)-c3c(c(C(N)=O)nn3CCO)CC4)c2)CC1 [ONVANSERTIB]
Activity [1]: 132% | IC50 (NCI-H889): 0.135 µM | IC50 (SF-295): 0.386 µM | IC50 (HDQ-P1): 0.051 µM | Activity (U2OS): 13% | IC50 (SF-539): 0.047 µM | Activity [2]: 69% | IC50 (NCI-H1770): 0.068 µM | Activity [3]: 80% | IC50 (JIMT-1): 0.105 µM | Activity [4]: 89% | IC50 (SN12C): 0.062 µM | Cmax [5]: 1.7 µM | IC50 (UO-31): 1.13 µM | IC50 (LNCaP): 0.082 µM | IC50 (U-937): 0.041 µM | IC50 (SNB-19): 0.224 µM | Tmax [6]: 24 min | IC50 (BXPC-3): 0.117 µM | IC50 (HeLa): 0.06 µM | Activity (Casein kinase 2): 42% | IC50 [7]: > 10 µM | IC50 (SK-OV-3): 0.191 µM | IC50 (NCI-H23): 0.056 µM | IC50 (SU-DHL10): 0.043 µM | Activity [8]: 122% | AUC [9]: 14.1 µM·h | IC50 (HT-29): 0.039 µM | IC50 (OPM-2): 0.038 µM | Activity [10]: 139%
